From PubChem
OXTR potentiator = potentiates the human oxytocin receptor response. CHO-OTR cells, Fluo-8 calcium fluorescence, potentiator mode; 0% = oxytocin EC15, 100% = EC100. P30559. 0.061% of 320,000 active. activation, % at 3 µM;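 active = activation above that plate's cutoff, the mean activation of tested compounds plus 3 SD, cut at about 6.6% in these data, passing the limit was not always enough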;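 note: 100% uses oxytocin at 75 nM as the full agonist control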
Target sequence (P30559 whole entry, looked up): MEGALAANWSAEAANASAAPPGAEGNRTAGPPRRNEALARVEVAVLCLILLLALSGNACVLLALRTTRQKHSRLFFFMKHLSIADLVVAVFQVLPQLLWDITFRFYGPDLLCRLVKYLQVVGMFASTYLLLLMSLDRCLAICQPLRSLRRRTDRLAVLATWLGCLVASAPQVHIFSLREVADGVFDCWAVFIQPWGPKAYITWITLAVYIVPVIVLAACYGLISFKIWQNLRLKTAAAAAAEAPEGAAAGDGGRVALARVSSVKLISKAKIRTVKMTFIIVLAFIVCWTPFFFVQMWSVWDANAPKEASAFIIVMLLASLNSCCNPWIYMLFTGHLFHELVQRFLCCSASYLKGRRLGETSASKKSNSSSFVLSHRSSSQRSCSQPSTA
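Assay system: CHO cell line stably expressing human OTR. Reagent: EC15 oxytocin agonist. Dosing: single dose, 3.0 µM nominal final compound concentration. Timing: compound 6 min at room temperature before oxytocin, 100 s read. Signal: kinetic Fluo-8 calcium fluorescence. Controls: oxytocin EC15 low and EC100 high.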
V1aR counter = activates human V1a receptor in oxytocin agonist counter-screen | AID 2797 | CHO-V1R cells, Fluo-8 calcium fluorescence, agonist mode; 0% DMSO, 100% 3 nM vasopressin | activation, % at 3 µM | P37288 | 0.25% of 320,000 active;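 active = activation above the mean activation of all tested compounds plus 3 SD, per screening run, cut at about 20% in these data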;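 note: signal is peak over basal fluorescence ratio across a 100 second FLIPR read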
OX1R antag-1 = antagonists of human orexin 1 receptor (OX1R). O43613. OX1R-expressing cells, FRET antagonist read-out. inhibition, % at 6.6 µM. 1.8% of 330,000 active. AID 485270; in the data active = inhibition mostly above about 38%, no sharp cut-off; inactive = mostly below about 40%;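 note: 0% = agonist challenge alone and 100% = reference antagonist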
OX1R antag-2 = human HCRTR1 antagonism; CHO/OX1R cells, Fluo-8 calcium fluorescence, orexin A; inhibition, % at 5 µM; 0.43% of 330,000 active; AID 434989;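 active = inhibition above its plate's threshold, mean inhibition of all tested compounds on the plate plus 3 SD, cut at about 37% in these data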;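 note: 0% = orexin A challenge wells and 100% = SB-334867-A antagonist wells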
OXTR agonist = agonists of human oxytocin receptor; P30559; CHO-OTR cells, Fluo-8 calcium fluorescence; normalized: DMSO 0%, oxytocin 100%; activation, % at 3 µM; AID 2435; 0.32% of 320,000 active;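 active = activation above the mean of all tested compounds plus 3 SD, cutoff set per screening run, cut at about 20% in these data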;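 note: peak over basal fluorescence ratio from a 100 s FLIPR kinetic read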
CHO parental Ca = counter-screen for OX1R antagonists: effect in parental CHO cells | inhibition, % at 5.6 µM | parental CHO-K1, ATP-induced calcium, Fluo-8 fluorescence | 0.63% of 330,000 active;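 active = inhibition above that plate's mean sample inhibition plus 3 SD, cut at about 26% in these data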;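 note: 0% = ATP-challenged DMSO wells and 100% = DMSO wells without ATP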
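Material: parental CHO cells / Compound: single nominal dose of 5.6 µM per compound / Signal: Fluo-8 fluorescence / Replicates: singlicate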
Numbers without * were called inactive. An excerpt weighted towards active compounds, which were near 2.7% of everything screened.

SMILES	OXTR potentiator	V1aR counter	OX1R antag-1	OX1R antag-2	OXTR agonist	CHO parental Ca
Cc1cc(C(=O)CSc2nc3ccccc3[nH]2)c(C)n1CC1CCCO1 (centres undefined)	-13.2	11.2	54.4*	59.0*	15.0	85.1*
O=C(CSCC(=O)N1CCCCC1)Nc1nc(-c2ccc(Cl)s2)cs1	-7.7	7.1	20.4	-12.8	5.1	30.1*
COn1c(=O)c(-c2ccccc2)[n+]([O-])c2ccccc21	1.9	0.0	42.5*	-11.5	-0.4	-1.3
Cc1ccc(CNC(=O)CCCC(=O)c2ccccc2)cc1	2.6	-1.3	17.5	-26.6	-0.4	-22.1
O=C(Nc1ccc2ccccc2c1)c1ccccc1O	-10.1	7.1	54.8*	8.6	8.9	8.6
Cc1occc1C(=O)N1CCN(C(=O)C2CCCO2)CC1 (centres undefined)	1.4	0.5	9.7	10.6	0.2	7.2
CCC(C)NC(=O)COC(=O)c1cccnc1Nc1ccccc1F (centres undefined)	-4.2	-0.6	61.5*	-5.6	-2.1	-15.7
O=C(NCc1ccccc1)c1cccc(COc2ccccc2Cl)c1	-18.6	6.0	40.7	21.0	4.7	57.0*
CCN(CC)C(=O)CSc1nc2c(sc(=S)n2CC)c(=O)n1-c1ccccc1	0.5	0.7	9.4	-32.6	-0.9	-22.4
On1ccccc1=S	-12.5	2.5	14.5	36.5*	1.0	40.5*
O=C(Nc1ccccc1)Nc1ccc(Br)c(Cl)c1	-9.5	11.1	54.7	12.6	18.0	28.8*
CC1Cc2ccccc2N1C(=O)COC(=O)c1ccc([N+](=O)[O-])o1 (centres undefined)	-5.3	0.7	39.6*	4.9	2.8	-5.3
CCOC(=O)/C(=N\Nc1ccc(Br)cc1)N1CC(C)OC(C)C1 (centres undefined)	-0.8	-1.3	2.0	-26.1	-0.6	-11.5
CN(C)C=NC(=O)c1ccc([N+](=O)[O-])c(CS(=O)(=O)c2ccc(Cl)cc2)c1	-13.4	3.6	71.7*	-9.1	1.7	-9.4
CCc1ccc(NC(=O)C2CCN(S(=O)(=O)c3ccc4c(c3)NC(=O)C(C)S4)CC2)cc1 (centres undefined)	-11.2	6.3	13.1	19.2	2.9	56.6*
CCc1ccc(CN(C)C(=O)c2cc(COc3cccc4cnccc34)on2)cc1	-22.4	3.2	34.6	50.5*	5.7	67.2*
CCOc1ccccc1NCc1cc(=O)oc2cc(C)ccc12	-9.3	-1.4	46.5*	-11.8	-2.2	-28.4
N#C/C(=N\Nc1ccc([N+](=O)[O-])cc1)C(=N)N1CCOCC1	-7.1	1.3	16.9	3.2	1.3	0.3
O=C(COc1ccc(Cl)cc1)NCc1n[nH]c(=O)c2ccccc12	-4.2	-1.1	7.2	-12.1	-1.3	1.8
Cc1nc2cc(-c3cccc(F)c3)nn2c(C)c1CCC(=O)NC(C)c1ccc2c(c1)OCCO2 (centres undefined)	-3.6	5.4	49.0*	8.8	1.4	-25.0
COn1c(-c2ccccc2)nc2ccc(Cl)cc21	-8.9	-0.6	19.1	-27.9	-2.3	-15.5
CCCCC(CC)C(=O)Nc1cc(C(=O)NCCC)ccc1N1CCC2(CC1)CC(c1cccc(Br)c1)=NO2 (centres undefined)	0.3	0.2	28.4	-27.6	-0.6	-20.1
O=C(CCN1N=C(c2ccccc2)CCC1=O)NCC1COc2ccccc2O1 (centres undefined)	-0.9	2.1	2.2	-26.1	-1.6	-18.7
Nc1cc(C(=O)N2CCN(c3ccc([N+](=O)[O-])cc3)CC2)ccc1N1CC2CC(C1)c1cccc(=O)n1C2 (centres undefined)	0.7	-0.5	13.2	-7.5	-0.9	-5.2
CCN(CC)c1ccc(C2Nc3cccc4cccc(c34)N2)c(O)c1	0.8	0.5	15.5	-7.9	32.0*	-14.2
CCn1nc(C)c(CNC(=O)CCc2nnc(-c3ccc(C(C)=O)s3)o2)c1C	-7.0	0.0	63.3*	-16.8	0.5	-10.5
Cc1ccc(CNC(=O)c2cccc3c2C(=O)c2ccc(N4CCOCC4)cc2S3(=O)=O)cc1	-5.6	2.0	3.0	-11.7	1.4	-12.3
CC(=O)NCC1COc2ccccc2O1 (centres undefined)	-1.7	1.0	2.1	-16.0	2.8	-10.0
